According to ChEMBL document CHEMBL4811218, “Discovery and optimization of withangulatin A derivatives as novel glutaminase 1 inhibitors for the treatment of triple-negative breast cancer” (Eur J Med Chem, 2021):
Calls of active or inactive are those of the source. No cut-off for these calls is given here.

Tests used:
[1] = target: T1, Glutaminase kidney isoform, mitochondrial (Homo sapiens) (UniProt O94925); experiment: Inhibition of human GLS1 at 10 uM relative to control
T1 sequence (whole entry): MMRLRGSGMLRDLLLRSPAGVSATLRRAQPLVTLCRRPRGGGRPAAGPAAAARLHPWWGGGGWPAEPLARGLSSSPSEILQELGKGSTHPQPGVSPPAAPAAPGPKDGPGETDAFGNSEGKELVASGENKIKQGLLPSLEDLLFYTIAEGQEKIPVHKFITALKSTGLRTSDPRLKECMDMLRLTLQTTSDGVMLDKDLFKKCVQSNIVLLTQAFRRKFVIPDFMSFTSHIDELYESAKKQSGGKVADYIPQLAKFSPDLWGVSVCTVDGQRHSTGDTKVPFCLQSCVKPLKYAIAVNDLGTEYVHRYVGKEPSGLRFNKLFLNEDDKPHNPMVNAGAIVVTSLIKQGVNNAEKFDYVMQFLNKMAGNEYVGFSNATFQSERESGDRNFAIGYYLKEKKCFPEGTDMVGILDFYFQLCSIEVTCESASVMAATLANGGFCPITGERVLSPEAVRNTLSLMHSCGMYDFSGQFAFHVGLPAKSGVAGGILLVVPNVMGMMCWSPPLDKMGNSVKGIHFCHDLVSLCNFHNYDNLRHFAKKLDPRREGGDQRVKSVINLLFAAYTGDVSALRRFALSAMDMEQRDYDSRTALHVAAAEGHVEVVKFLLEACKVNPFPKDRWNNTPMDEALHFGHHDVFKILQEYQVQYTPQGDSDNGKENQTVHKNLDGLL
Summary of the method: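 Human GLS1 hydrolase activity measured with a commercial GLS1 inhibitor screening kit, following the manufacturer's protocol. Single-point screening was run at 10 μM.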

MDA-MB-231 [2] = experiment: Inhibition of colony formation in human MDA-MB-231 cells at 160 to 640 nM treated for 24 hrs and incubated for 2 weeks by crystal violet staining based assay; type: functional, cell-based; details: dose 160-640 nM
Summary of the method: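 MDA-MB-231 cells seeded at 1000 per well and left 24 h. Treated with DMSO vehicle or compound for 24 h, then grown two weeks with medium changed twice weekly. Colonies fixed in 4% paraformaldehyde and stained with 0.05% crystal violet. Result expressed as % of vehicle. n = 4.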

MDA-MB-231 [3] = experiment: Induction of apoptosis in human MDA-MB-231 cells assessed as early apoptotic cells at 160 nM incubated for 12 hrs by annexin V-FITC/PI based flow cytometric analysis (reference value: 1.2%); type: functional
Summary of the method: (§1)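 Cells exposed to compound or 0.1% DMSO for 12 h at 37°C, then resuspended in PBS at 1×10^5 cells/mL. Stained with annexin V-FITC and PI for 20 min at room temperature in the dark, then analysed by flow cytometry. Quadrant percentages reported: lower right early apoptotic, upper right late apoptotic. n = 4, mean ± SD.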

MDA-MB-231 [4] = experiment: Induction of apoptosis in human MDA-MB-231 cells assessed as viable cells at 320 nM incubated for 12 hrs by annexin V-FITC/PI based flow cytometric analysis (reference value: 98.1%); type: functional; details: read-out: Activity; summary of the method: as §1
MDA-MB-231 [5] = experiment: Induction of apoptosis in human MDA-MB-231 cells assessed as late apoptotic cells at 320 nM incubated for 12 hrs by annexin V-FITC/PI based flow cytometric analysis (reference value: 0.7%); type: functional; summary of the method: as §1
MDA-MB-231 [6] = experiment: Induction of apoptosis in human MDA-MB-231 cells assessed as late apoptotic cells at 640 nM incubated for 12 hrs by annexin V-FITC/PI based flow cytometric analysis (reference value: 0.7%); type: functional; summary of the method: as §1
MDA-MB-231 [7] = experiment: Induction of apoptosis in human MDA-MB-231 cells assessed as necrotic cells at 640 nM incubated for 12 hrs by annexin V-FITC/PI based flow cytometric analysis (reference value: 0.1%); type: functional; summary of the method: as §1
MDA-MB-231 [8] = experiment: Induction of apoptosis in human MDA-MB-231 cells assessed as increase in cleaved caspase-9 expression after 12 hrs by Western blotting analysis; type: functional, cell-based; details: dose 160-640 nM
Summary of the method: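 MDA-MB-231 cells exposed to graded concentrations or 0.1% DMSO; the methods state 24 h, the legend 12 h. Lysed in RIPA, 80 µg protein per lane on SDS-PAGE and transferred to PVDF. Probed overnight at 4°C for caspase-3, cleaved caspase-3, caspase-9 and cleaved caspase-9, with GAPDH as loading control. HRP secondaries, ECL detection, densitometry. n = 4.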

[9] = target: T1, Glutaminase kidney isoform, mitochondrial (Homo sapiens); experiment: Inhibition of GLS1 in human MDA-MB-231 cells assessed as reduction in glutamate production incubated for 12 hrs by Amplex red glutamic acid assay; type: cell-based; details: dose 40-640 nM
Summary of the method: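 MDA-MB-231 cells pre-cultured 24 h at 37°C, then given compound or 0.1% DMSO for a further 12 h. Cells washed in PBS and lysed in RIPA at 4°C. Glutamate in the lysate measured with an Amplex Red glutamic acid kit per the manufacturer's protocol.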

MDA-MB-231 [10] = experiment: Antitumor activity against human MDA-MB-231 cells xenografted in BALB/c nude mouse assessed as reduction in tumor volume at 25 to 50 mg/kg, ip administered every 3 days for 4 weeks; type: functional, organism-based; details: dose 25-50 mg/kg
Summary of the method: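 Nude mice given 3×10^6 MDA-MB-231 cells in 200 µL PBS, injected subcutaneously into the right flank. Once tumors reached about 100 mm³, mice were randomized into four groups. Dosing was 25 or 50 mg/kg i.p. every three days for four weeks. Tumor volume, tumor weight and body weight were followed. n = 6, mean ± SD.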

[11] = Toxicity in BALB/c nude mouse xenografted with human MDA-MB-231 cells assessed as kidney tissue damage at 25 to 50 mg/kg, ip administered every 3 days for 4 weeks; type: organism-based; details: in vivo, 672 h, dose 25-50 mg/kg
Summary of the method: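 Xenograft-bearing nude mice (MDA-MB-231, s.c. right flank, treated from about 100 mm³) received 25 or 50 mg/kg i.p. every three days for four weeks. At the end mice were euthanized, and visceral organs were fixed in 4% paraformaldehyde for histopathology.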

MDA-MB-231 [12] = experiment: Potency index, ratio of WA IC50 to compound IC50 for antiproliferative activity against human MDA-MB-231 cells after 24 hrs by MTT assay; type: functional
Summary of the method: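 Ratio calculated from MTT IC50 values in MDA-MB-231 cells. Cells seeded at 5×10^3/well for 24 h, then treated 24 h at 0.078-10 µM with 0.1% DMSO as vehicle. Absorbance read at 570 nm after 4 h MTT and DMSO solubilization. Triplicate wells, at least three repeats.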

With `CC(=O)O[C@H]1C=C([C@H](C)[C@H]2CC(C)=C(C)C(=O)O2)[C@@]2(C)CC[C@H]3[C@@H](C[C@H]4O[C@]45[C@@H](OC(=O)CCCC(=O)Nc4ccc(N6CCOCC6)c(F)c4)C=CC(=O)[C@]35C)[C@@]12O` the inhibition [1] was 87.2%, the inhibition (MDA-MB-231 [2]) was “Active” and the Activity (MDA-MB-231 [3]) was 2.6%. It also gave a viability at 0.32 µM (MDA-MB-231 [4]) of 80.3%, an Activity (MDA-MB-231 [5]) of 2.9% and an Activity (MDA-MB-231 [6]) of 11.7%. The Activity (MDA-MB-231 [7]) was 0.1%, the Activity (MDA-MB-231 [8]) was “Dose-Dependent Effect” and the inhibition [9] was “Dose-Dependent Effect”. The Activity (MDA-MB-231 [10]) was “Active”, the Activity [11] was “Non-Toxic” and the “Ratio IC50” value (MDA-MB-231 [12]) was 20.
